# Rows were chosen to be rich in hits. Some 3.1% of all compounds tested hit in one or more screens of this group.
# Myeloid diff MLP: promotes myeloid progenitor differentiation | ER-HoxA9 myeloid progenitors, lysozyme-GFP differentiation, flow cytometry | AID 624256 | 360,000 compounds, 1% hits | calls only at 10 µM;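 active means normalized GFP-positive differentiation at or above the plate's own cutoff, the solvent-only control mean plus 3 SD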;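 further: cells exposed to compound for four days before flow analysis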
# core dimer inh: HCV core protein dimerization inhibition. TR-FRET GST/Flag-core106 dimerization, 1536-well. inhibition, % at 5 µM. 300,000 compounds, 0.33% hits. AID 1899;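 active means inhibition above the mean of all tested compounds plus 3 SD, set per screening campaign, cut at about 45% in these data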
#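 System: GST-tagged and Flag-tagged HCV core protein residues 1-106 / Input: core106 proteins, GST 13.5 nM and Flag 17 nM / Buffer or medium: KF-containing HEPES buffer, pH 7.45, DTT, CHAPS, BSA / Probe or stimulus: Eu-anti-GST and XL665-anti-Flag labelled anti-tag antibodies / Schedule: 4 h, 22.5 °C incubation / Technique: TR-FRET 671 and 617 nm emission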
# PP5 inh: blocks human protein phosphatase 5 activity | purified PP5c, OMFP substrate fluorescence | inhibition, % at 6.7 µM | 320,000 compounds, 0.18% hits | AID 1987;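 active means inhibition above the campaign's mean inhibition across all tested compounds plus 3 SD, cut at about 9.5% in these data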;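 further: 0% = DMSO only and 100% = 100 µM cantharidin control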
# Target sequence (P53041 whole entry, looked up): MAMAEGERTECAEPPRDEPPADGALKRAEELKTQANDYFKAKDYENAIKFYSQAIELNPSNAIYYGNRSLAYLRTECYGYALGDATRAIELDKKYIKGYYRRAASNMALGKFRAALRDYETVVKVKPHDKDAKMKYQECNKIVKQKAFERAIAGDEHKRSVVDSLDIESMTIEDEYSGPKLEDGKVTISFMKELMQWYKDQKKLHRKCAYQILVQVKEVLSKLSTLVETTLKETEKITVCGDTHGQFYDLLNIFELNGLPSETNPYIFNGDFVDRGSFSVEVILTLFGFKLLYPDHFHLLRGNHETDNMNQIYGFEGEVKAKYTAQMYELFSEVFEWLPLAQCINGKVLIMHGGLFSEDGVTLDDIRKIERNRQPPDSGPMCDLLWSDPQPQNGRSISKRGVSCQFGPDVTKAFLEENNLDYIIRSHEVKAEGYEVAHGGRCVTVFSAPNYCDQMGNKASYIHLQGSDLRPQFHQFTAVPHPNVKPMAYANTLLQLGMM
# PP1 counter: blocks human PP1-alpha phosphatase, a PP5 counter-screen. P62136. purified PP1alpha, OMFP fluorescence. inhibition, % at 6.7 µM. 320,000 compounds, 0.9% hits. AID 2235;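 active means inhibition above the mean inhibition of all tested compounds plus 3 SD, computed separately for each screening campaign, cut at about 15% in these data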
# Fh CTSL1 inh: blocks F. hepatica cathepsin L1 in PFM18AAP counter-screen; recombinant F. hepatica cathepsin L1, Z-Leu-Arg-MCA fluorescence; inhibition, % at 5.96 µM; 300,000 compounds, 0.49% hits; AID 1906;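 active means inhibition above the mean of all tested compounds plus 3 SD, set per screening campaign, cut at about 17% in these data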;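 further: 0% = plate median of test compound wells and 100% = 1 µM Z-Phe-Ala-diazomethylketone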
# NadD inh: inhibitors of Staphylococcus aureus NadD | purified NadD enzyme, colorimetric absorbance read-out | inhibition, % at 20 µM | 360,000 compounds, 0.78% hits; in the data active means inhibition above about 26%
# An asterisk follows results filed as active; i = inactive; nt = no result given; + = active, no number.
SMILES,Myeloid diff MLP,core dimer inh,PP5 inh,PP1 counter,Fh CTSL1 inh,NadD inh
CC12CCC(c3c(C(=O)O)nn(-c4ccccc4)c31)C2(C)C (centres undefined),i,5,1,17*,2,8
CCc1ccc(-c2n[nH]nc2C2=CC(=O)C[C@H](c3ccc(F)cc3)C2)cc1,i,nt,nt,nt,nt,13
COc1ccc(CCNC(=O)C23CN(Cc4ccccc4)CC2C(c2cccc([N+](=O)[O-])c2)=NO3)cc1 (centres undefined),i,11,2,3,-1,-7
Cc1ccccc1-c1coc2cc(O)ccc2c1=O,i,10,1,1,23*,2
NC(=O)N/N=C/c1ccc(-c2ccc([N+](=O)[O-])cc2)o1,i,-6,1,-2,1,-9
Cn1nc(-c2ccc(Cl)cc2)c2cc(C(=O)N3CCN(C(=O)c4ccco4)CC3)sc21,+,14,1,5,1,1
CCN(CC)S(=O)(=O)c1ccc(N2CCOCC2)c(NC(=O)c2c3c(nc4ccccc24)CCC3)c1,i,77*,1,5,-2,17
CCc1ccccc1NC(=O)CN(C)C(=O)COC(=O)c1ccco1,i,nt,nt,nt,nt,1
COc1ccc(/C=N/N=C2/NC(=O)C(CC(=O)O)S2)cc1OCc1ccccc1Cl (centres undefined),i,2,1,1,2,8
Cn1c(=O)cc(Nc2ccccc2)[nH]c1=O,i,-6,1,-4,5,-8
CN(Cc1ccco1)S(=O)(=O)c1nnc(NC(=O)c2ccc(F)cc2)s1,i,5,1,0,1,10
CSc1cc(-c2ccco2)oc1C(=O)c1ccco1,i,1,-1,-4,-3,-4
COc1ccc(NC(=O)C2Cc3c(-c4ccc5c(c4)OCO5)ccnc3O2)cc1 (centres undefined),+,nt,nt,nt,nt,2
O=C(c1ccc2ccccc2c1)c1cccc(F)c1C(=O)O,i,nt,nt,nt,nt,-1
O=C(NNC1=NCCC1)C1CC1,+,-4,0,0,-1,-5
O=C(CSc1nnc(NC2CCCCC2)s1)Nc1ccc2c(c1)C(=O)c1ccccc1C2=O,i,19,6,0,7,46*
COc1ccc(OC)c(NC(=O)CSc2ncnc3sc(C)cc23)c1,i,nt,nt,nt,nt,16
COC(=O)CN1C(=O)COc2ccc(Cl)cc21,i,0,3,-4,5,-4
CCc1ccc(Nc2n[n+](-c3ccccc3)c(-c3ccc(SC)cc3)s2)cc1,i,-94,-1,7,-1,4
COc1ccc(N2CCN(C(=O)C(=O)c3cn(CC(=O)N4CCOCC4)c4ccccc34)CC2)cc1,i,-18,0,-10,0,-6
COc1ccc2c(C)cc(SCC(=O)N(C)C3CCS(=O)(=O)C3)nc2c1 (centres undefined),+,4,-1,-4,3,-1
CCOc1cc(N2CCOCC2)c(OCC)cc1NC(=O)CN1C(=O)NC(C)(C2CC2)C1=O (centres undefined),i,0,0,4,37*,-4
O=C(CN1C(=O)/C(=C2/SC(=S)N(CCS(=O)(=O)O)C2=O)c2ccccc21)Nc1cccc(C(F)(F)F)c1,i,nt,nt,nt,nt,34*
COc1ccccc1Nc1nc(Cl)c(C=O)s1,+,6,0,-4,5,-5
COc1ccc(-n2ncc3c(N4CCN(c5cc(C)ccc5C)CC4)ncnc32)cc1,i,9,3,17*,-8,1
SMILES,Myeloid diff MLP,core dimer inh,PP5 inh,PP1 counter,Fh CTSL1 inh,NadD inh
Cc1ccc(-c2nc3cc(NC(=O)C(C)C)ccc3o2)cc1,+,-1,1,2,3,-12
CC(C)c1ccc(CNC(=O)C2(C)CCCN2C)cc1 (centres undefined),i,nt,nt,nt,nt,-1
CCOc1ccc2nc(SCC(=O)Nc3ccc(S(=O)(=O)N4CCCC4)cc3)c(C)cc2c1,i,39,-1,-2,0,17
Cc1cc(NS(=O)(=O)c2ccc(NC(=O)Cc3cccs3)cc2)no1,i,2,2,-4,-2,-1
O=C1c2ccccc2S(=O)(=O)c2cc(C(=O)N3CCN(c4ccc(Cl)cn4)CC3)ccc21,i,14,1,2,17*,7
COc1ccc(-c2oc(NC(=O)c3ccc(C)cc3)c(C#N)c2-c2ccc(OC)cc2)cc1,i,60*,2,2,0,3
COC(=O)c1c(C)oc2ccc(N(C(=O)Oc3ccccc3)S(=O)(=O)c3ccc(Cl)c([N+](=O)[O-])c3)cc12,i,64*,2,-1,-4,31*
COc1cccc(Nc2ncnc3sccc23)c1,+,-8,-3,4,-6,3
Cc1ccc(-c2cn3nc(-c4ccccc4)c(-c4ccccc4)nc3n2)cc1,+,15,-2,-4,0,6
CCOc1cc(N2CCOCC2)c(OCC)cc1NC(=O)COC(=O)c1cc2ccccc2cc1O,i,-1,0,1,58*,5
c1ccc(N2[C@@H]3c4ccccc4C[C@H]2c2ccccc23)cc1,i,nt,nt,nt,nt,nt
COc1ccc(CCNC(=O)c2ccc3nc(-c4ccco4)c(-c4ccco4)nc3c2)cc1OC,i,57*,2,10,2,47*
O=[N+]([O-])c1ccc(N/N=C/c2cn(Cc3ccc(F)cc3)c3ccccc23)nc1,+,-4,-2,-2,3,21
O=C(Nc1ccc(N2CCCCC2)c(Cl)c1)c1cccnc1,+,2,-1,3,5,6
CC(C)n1c(SCC(=O)N2c3ccccc3Sc3ccccc32)nc2c1c(=O)n(C)c(=O)n2C,+,nt,nt,nt,nt,-1
CN(CCOc1ccccc1)C(=O)c1ccc(N2CCCC2)c([N+](=O)[O-])c1,i,8,3,-2,-4,-8
Cc1nn(C)c2nc(-c3cccs3)cc(C(F)(F)F)c12,i,1,2,4,4,-11
CCCNC(=O)C(Sc1ccccc1)c1ccccc1 (centres undefined),i,3,1,0,36*,-1
COc1cccc(-c2noc(C(C)n3nc(C)c([N+](=O)[O-])c3C)n2)c1 (centres undefined),i,-4,3,-10,18*,-2
Nc1c(C(=O)c2ccc(Cl)cc2)sc2c1c(=O)[nH]c(=O)n2-c1ccccc1,i,17,0,16*,0,0
COc1c2ccc(C(=O)NCCCCc3ccccc3)cc2nn1C,+,1,3,1,4,1
CCOc1ccc(CCNC(=O)COC(=O)c2ccc(OC(C)C)cc2)cc1OCC,i,3,3,0,0,0
NS(=O)(=O)c1ccc(CCN2C(=O)/C(=C\c3ccc(Cl)cc3)SC2=S)cc1,i,9,-1,2,3,33*
